This is a sample that favours compounds with a hit; in the whole collection about 3.5% have one here.
MrgX1 ag: agonists of human MrgX1 receptor. Q96LB2. MrgX1-HEK293 cells, Fluo-4 calcium fluorescence, agonist mode; active compounds read high. B-score at 10 µM. 310,000 compounds, 0.44% hits;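 active = calcium response B-score plate-corrected fluorescence ratio at least 3 library SD, with starting fluorescence B-score inside 5 SD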
Target sequence (Q96LB2 whole entry, looked up): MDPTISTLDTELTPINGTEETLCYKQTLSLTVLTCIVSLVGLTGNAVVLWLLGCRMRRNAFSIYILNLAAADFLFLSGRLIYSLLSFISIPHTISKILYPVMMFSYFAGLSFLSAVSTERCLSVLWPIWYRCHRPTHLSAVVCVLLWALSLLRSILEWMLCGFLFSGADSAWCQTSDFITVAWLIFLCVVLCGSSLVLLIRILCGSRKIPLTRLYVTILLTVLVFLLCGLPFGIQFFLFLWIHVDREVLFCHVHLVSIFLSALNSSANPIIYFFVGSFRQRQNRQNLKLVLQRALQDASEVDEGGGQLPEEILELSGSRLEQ
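System – MrgX1-expressing HEK293 cells · Incubation – cells plated overnight, dye loaded 0.5 h 37 °C, 0.5 h room temperature · Technique – kinetic Fluo-4 NW fluorescence of intracellular calcium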
RGS4 act: RGS4 potentiation or activation; B-score at 10 µM; HEK293 M3R/inducible RGS4, carbachol calcium flux Fluo4; active compounds read low; AID 463111; 310,000 compounds, 0.92% hits;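 active = B-score of the integrated calcium signal more than 4 SD below the library mean, with starting fluorescence not abnormally high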;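 also: negative B-score means reduced calcium response which marks RGS4 activation or potentiation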
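Assay system: Inducible-RGS4 HEK293 cells carrying M3 receptor | Schedule: Compound preincubation 20 min at room temperature before agonist | Signal: Kinetic calcium fluorescence imaging with Fluo4-AM dye, 2 µM | Read-out basis: B score from integrated fluorescence ratio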
MrgX1 allo act: human MrgX1 positive allosteric modulation, primary screen; 310,000 compounds, 0.63% hits; B-score at 10 µM; MrgX1-HEK293, Fluo-4 calcium flux, FDSS; active compounds read high; AID 588675; Q96LB2;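 active = plate-corrected calcium response at least 3 library SD above typical, normal starting fluorescence, not activating the receptor alone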;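 also: compound read alongside a low EC10 to EC30 dose of BAM8-22 agonist; peak minus trough fluorescence over baseline measured at the second addition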
RGS4 block: human RGS4 inhibition | P49798 | HEK293 M3R/RGS4 inducible, Fluo-4 calcium flux; active compounds read high; triggered by carbachol at its EC20 | B-score at 10 µM | 310,000 compounds, 0.45% hits | AID 463165;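 active = B-score, a plate-corrected calcium signal, over three deviations above library mean, with baseline fluorescence within five deviations of library mean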;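 also: RGS4 expression induced by doxycycline in cells with stable M3 receptor; B-score is computed from the integrated fluorescence ratio over baseline after carbachol; higher B-score means a larger calcium signal and so more RGS4 inhibition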
Target sequence (P49798 whole entry, looked up): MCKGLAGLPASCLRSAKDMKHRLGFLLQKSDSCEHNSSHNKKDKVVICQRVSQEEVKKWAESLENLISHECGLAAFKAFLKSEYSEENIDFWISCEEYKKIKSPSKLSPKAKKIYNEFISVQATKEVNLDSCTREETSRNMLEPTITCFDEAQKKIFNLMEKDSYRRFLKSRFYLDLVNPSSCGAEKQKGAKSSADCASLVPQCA
MrgX1 antagonist: antagonists of human MrgX1 receptor; MRGX1-HEK293 calcium flux, Fluo-4, BAM8-22 antagonism; active compounds read low; 310,000 compounds, 1.3% hits; Q96LB2; B-score at 10 µM;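 active = calcium-response B-score plate-corrected more than 3 library SD below zero, starting fluorescence within 5 deviations, no agonist response on first addition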;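 also: peak minus trough fluorescence over baseline after final BAM8-22 challenge near maximal dose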
The depositor's hits bear a star.

`C=CCNc1nc(NCC)nc(N2CCOCC2)n1` gave MrgX1 ag inactive, RGS4 act inactive, MrgX1 allo act inactive, RGS4 block inactive and MrgX1 antagonist inactive.
Screening O=C(c1ccc(Cl)c(S(=O)(=O)N2CCCCC2)c1)N1CCN(c2ccccc2)CC1 returned MrgX1 ag inactive, RGS4 act inactive, MrgX1 allo act inactive, RGS4 block inactive and MrgX1 antagonist inactive.
For CC(C)Cc1nc(SCC(=O)N2CCCCC2)c2c(=O)n(C)c(=O)n(C)c2n1 the results were MrgX1 ag inactive, RGS4 act inactive, MrgX1 allo act inactive, RGS4 block inactive and MrgX1 antagonist inactive.
For COc1ccc(-n2c(CCc3ccccc3)nnc2SCC(=O)c2ccccc2)cc1 the results were MrgX1 ag inactive, RGS4 act inactive, MrgX1 allo act inactive, RGS4 block inactive and MrgX1 antagonist inactive.
For CC(C)(C)c1ccc(OCC(=O)NNC(=S)NC(=O)c2ccco2)c(Br)c1 the results were MrgX1 ag inactive, RGS4 act -10*, MrgX1 allo act inactive, RGS4 block inactive and MrgX1 antagonist inactive.
`COc1cccc(NC(=S)N(CCN(C)C)C(C)c2ccncc2)c1` (stereo not drawn) gave MrgX1 ag inactive, RGS4 act inactive, MrgX1 allo act inactive, RGS4 block inactive and MrgX1 antagonist inactive.
`Fc1ccc(-c2cn(-c3ccccc3)c3[n+]2CCS3)cc1` gave MrgX1 ag inactive, RGS4 act inactive, MrgX1 allo act inactive, RGS4 block inactive and MrgX1 antagonist inactive.
`COC(=O)c1ccc(NC(=O)Cn2nnc(-c3cccs3)n2)cc1` gave MrgX1 ag inactive, RGS4 act inactive, MrgX1 allo act inactive, RGS4 block inactive and MrgX1 antagonist inactive.
COc1ccc(Cl)cc1C(=O)NNC(=S)NC(=O)c1cc(-c2ccccc2)nc2ccccc12 was read as MrgX1 ag inactive, RGS4 act -9.8*, MrgX1 allo act inactive, RGS4 block inactive and MrgX1 antagonist -6.5*.
For CC(=O)N(C1=C(Cl)C(=O)c2ccccc2C1=O)C1CCCCC1 the results were MrgX1 ag inactive, RGS4 act inactive, MrgX1 allo act inactive, RGS4 block inactive and MrgX1 antagonist -9.6*.
For CC1(C)CC2(CCO1)C(Nc1ccccc1)=NC(=S)N2CC(N)=O (stereo not drawn) the results were MrgX1 ag inactive, RGS4 act inactive, MrgX1 allo act inactive, RGS4 block inactive and MrgX1 antagonist inactive.
Cc1nnc(SCc2cccc([N+](=O)[O-])c2)s1 was read as MrgX1 ag inactive, RGS4 act -7.1*, MrgX1 allo act inactive, RGS4 block inactive and MrgX1 antagonist inactive.
`COc1cccc(O)c1CN1CCCC(C(=O)c2cccc(C(F)(F)F)c2)C1` (stereo not drawn) gave MrgX1 ag inactive, RGS4 act -7.5*, MrgX1 allo act inactive, RGS4 block inactive and MrgX1 antagonist inactive.
`CC1CN(C)C(C)CC1OC(=O)C(c1ccccc1)c1ccccc1` (stereo not drawn) gave MrgX1 ag inactive, RGS4 act -7.2*, MrgX1 allo act inactive, RGS4 block inactive and MrgX1 antagonist inactive.
`CCCCn1c(=O)nc2n(-c3ccccc3C)c3ccccc3cc-2c1=O` gave MrgX1 ag inactive, RGS4 act -7.6*, MrgX1 allo act inactive, RGS4 block inactive and MrgX1 antagonist inactive.
CCCN1C(=O)/C(=C/c2ccc(C)s2)SC1=Nc1ccc(OC)cc1 was read as MrgX1 ag inactive, RGS4 act inactive, MrgX1 allo act inactive, RGS4 block inactive and MrgX1 antagonist inactive.
For O=C(COc1ncnc2sccc12)NC1CCS(=O)(=O)C1 (stereo not drawn) the results were MrgX1 ag inactive, RGS4 act inactive, MrgX1 allo act inactive, RGS4 block inactive and MrgX1 antagonist inactive.
`COc1ccc(Cl)cc1/C=C(\C#N)C(N)=O` gave MrgX1 ag 30*, RGS4 act inactive, MrgX1 allo act inactive, RGS4 block inactive and MrgX1 antagonist inactive.
CCOC(=O)CSc1nc2ccccc2c(=O)n1CC was read as MrgX1 ag inactive, RGS4 act inactive, MrgX1 allo act inactive, RGS4 block inactive and MrgX1 antagonist inactive.
Screening O=S(=O)(c1ccc(Cl)cc1)N1CCN(Cc2c[nH]c3ccccc23)CC1 returned MrgX1 ag inactive, RGS4 act -7.5*, MrgX1 allo act inactive, RGS4 block inactive and MrgX1 antagonist inactive.
For CC(C)CN=Cc1c(O)c([N+](=O)[O-])cc2oc3c(c12)CCCC3 the results were MrgX1 ag inactive, RGS4 act inactive, MrgX1 allo act inactive, RGS4 block inactive and MrgX1 antagonist -6.2*.
For O=C1NC(=S)S/C1=C\c1ccc2ccccc2c1 the results were MrgX1 ag inactive, RGS4 act inactive, MrgX1 allo act inactive, RGS4 block inactive and MrgX1 antagonist -4.9*.
COCCN(C(=O)COC(=O)C1(c2ccccc2)CC1)c1c(N)n(CC(C)C)c(=O)[nH]c1=O was read as MrgX1 ag inactive, RGS4 act inactive, MrgX1 allo act inactive, RGS4 block inactive and MrgX1 antagonist inactive.
For COc1cccc(CNc2ncc(Br)cc2Br)c1O the results were MrgX1 ag inactive, RGS4 act inactive, MrgX1 allo act inactive, RGS4 block inactive and MrgX1 antagonist inactive.
CN(C)/C=C1/C(=O)N(c2ccc([N+](=O)[O-])cc2)N=C1c1ccccc1 was read as MrgX1 ag 35*, RGS4 act inactive, MrgX1 allo act inactive, RGS4 block inactive and MrgX1 antagonist inactive.
`COc1ccc(-c2nnc(SCc3cc(C)cc(C)c3)o2)cc1` gave MrgX1 ag inactive, RGS4 act -7.2*, MrgX1 allo act inactive, RGS4 block inactive and MrgX1 antagonist inactive.
For CC1(c2nnc(Cc3ccccc3)o2)CC(c2ccc(OC(F)(F)F)cc2)=NO1 (stereo not drawn) the results were MrgX1 ag inactive, RGS4 act inactive, MrgX1 allo act inactive, RGS4 block inactive and MrgX1 antagonist inactive.
`COc1ccccc1NS(=O)(=O)c1ccc(O)c(C(=O)OCC(=O)N2c3ccccc3CC2C)c1` (stereo not drawn) gave MrgX1 ag inactive, RGS4 act inactive, MrgX1 allo act inactive, RGS4 block inactive and MrgX1 antagonist inactive.
`Cc1oc2c(cc(NS(=O)(=O)c3ccc(C(C)C)cc3)c3ccccc32)c1C(=O)O` gave MrgX1 ag inactive, RGS4 act -8.6*, MrgX1 allo act inactive, RGS4 block inactive and MrgX1 antagonist inactive.
`CN1CCc2c(sc(NC(=O)C3CCN(S(=O)(=O)c4cccs4)CC3)c2C(N)=O)C1` gave MrgX1 ag inactive, RGS4 act inactive, MrgX1 allo act inactive, RGS4 block inactive and MrgX1 antagonist inactive.

Screening data: PubChem, Johns Hopkins Ion Channel Center
